Molecules are shown by their SMILES.

This note sets out measurements from ChEMBL document CHEMBL2311304, “Design, synthesis and in vitro and in vivo antitumor activities of novel bivalent β-carbolines” (Eur J Med Chem, 2013).

The first data set has as its system A-375. In words: Cytotoxicity against human malignant melanoma A375 cells assessed as reduction in optical density by MTT assay. The class given is functional, cell-based.
Conditions: not given
Put shortly: (§1)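 Cells were cultured in RPMI-1640 with 10% (v/v) fetal calf serum, 100 µg ml-1 penicillin and 100 µg ml-1 streptomycin at 37 °C in humidified 5% CO2. Compounds were dissolved in DMSO, with final DMSO at 2% (v/v) or lower. MTT staining was used, with three replicate wells per point. IC50 is the concentration giving a 50% drop in optical density versus untreated cells.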
The term IC50 denotes the point on the concentration scale where inhibition reaches its midpoint. Turning to `c1ccc2c(c1)c1ccncc1n2CCCCn1c2ccccc2c2ccncc21`, the concentration for half-maximal inhibition (IC50) is more than 200 µM.
Consider `Cc1nccc2c3ccc(OC(C)C)cc3n(CCCCCCn3c4cc(OC(C)C)ccc4c4ccnc(C)c43)c12`, for which the IC50 was 18.5 µM.
Take `Cc1nccc2c3ccccc3n(CCCCn3c4ccccc4c4ccnc(C)c43)c12`: the IC50 came out at 13.1 µM.

Test system in the next data set: not listed separately
Description: Antitumor activity in mouse Sarcoma 180 cells inoculated mouse assessed as tumor inhibition rate at one fifth of LD50 concentration once a day for consecutive 7 days by ip. The class given is functional. Set-up: scale not given: the % may be the effect or the level left.
Conditions: not given
Put shortly: (§2)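 Each tumour line was first grown in mice for 7 days, then harvested. Viable cells (2 × 10^6 per mouse) were injected s.c. into the armpit. Dosing began 24 h later: i.p., about one fifth of LD50, daily for 7 days, 10 female mice per group. […] Body weight was recorded every 3 days. Tumours were excised and weighed on day 21 to give inhibition rate.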
As to `Cc1nccc2c3ccc(OC(C)C)cc3n(CCCCCCn3c4cc(OC(C)C)ccc4c4ccnc(C)c43)c12`, the Activity is given as 40.6%.
In the case of `Cc1nccc2c3ccccc3n(CCCCn3c4ccccc4c4ccnc(C)c43)c12`, the Activity is given as 56.2%.

Another data set has as its system Mus musculus. Description: Toxicity in C57BL/6 mouse assessed as heart damage at 1 to 500 mg/kg, ip for 14 days. The class given is organism-based. The arrangement: dose 1-500 mg/kg, route intraperitoneal. The following applies: in vivo, 336 h. Put shortly:
(§3)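 Healthy C57BL/6 mice (9–12 weeks, 18–22 g) were fasted overnight with free access to water. Each received a single i.p. dose of 1.0–500 mg kg-1 in 0.5% CMC-Na, 10 mice per group (5 male, 5 female). Mice were watched continuously for 2 h, intermittently to 24 h, then occasionally to 14 days for tremor, twitch, jumping and supination. At day 14 they were killed and heart, liver and kidneys were examined macroscopically.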
Take `c1ccc2c(c1)c1ccncc1n2CCCCn1c2ccccc2c2ccncc21`: the Activity result was “Non-toxic”.
Take `Cc1nccc2c3ccc(OC(C)C)cc3n(CCCCCCn3c4cc(OC(C)C)ccc4c4ccnc(C)c43)c12`: the Activity result is given as “Non-toxic”.
`Cc1nccc2c3ccccc3n(CCCCn3c4ccccc4c4ccnc(C)c43)c12`: the Activity entry is on record as “Non-toxic”.

In another data set the test system is Mus musculus. Description: Neurotoxicity in C57BL/6 mouse at 1 to 500 mg/kg, ip for 14 days. The class given is toxicity, organism-based. Set-up: dose 1-500 mg/kg, route intraperitoneal. The settings on record: in vivo, 336 h. The procedure, abridged:
as §3
Take `c1ccc2c(c1)c1ccncc1n2CCCCn1c2ccccc2c2ccncc21`: the Activity result is “Non-toxic”.
Take `Cc1nccc2c3ccc(OC(C)C)cc3n(CCCCCCn3c4cc(OC(C)C)ccc4c4ccnc(C)c43)c12`: the Activity result was “Non-toxic”.
With `Cc1nccc2c3ccccc3n(CCCCn3c4ccccc4c4ccnc(C)c43)c12`, the Activity result is “Non-toxic”.

For the next data set, the system named is Mus musculus. Description: Toxicity in C57BL/6 mouse assessed as maximum weight loss at 40 mg/kg, ip. Set-up: dose 40 mg/kg, route intraperitoneal. The class given is organism-based. The settings on record: in vivo. The procedure, abridged: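 Tumor-bearing mice, 10 females per group, were inoculated s.c. in the armpit with 2 × 10^6 viable tumor cells. Compound was given i.p. once daily for 7 consecutive days, starting 24 h after inoculation. […] Body weight was recorded every 3 days until sacrifice on day 21.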
As to `c1ccc2c(c1)c1ccncc1n2CCCCn1c2ccccc2c2ccncc21`, the Activity was found to be 14.5%.
`Cc1nccc2c3ccc(OC(C)C)cc3n(CCCCCCn3c4cc(OC(C)C)ccc4c4ccnc(C)c43)c12`: the Activity is on record as 10.2%.
With `Cc1nccc2c3ccccc3n(CCCCn3c4ccccc4c4ccnc(C)c43)c12`, the Activity was found to be 21.5%.

The next data set relates to Mus musculus. In words: Toxicity in C57BL/6 mouse assessed as liver damage at 1 to 500 mg/kg, ip for 14 days. Set-up: dose 1-500 mg/kg, route intraperitoneal. The class given is organism-based. The settings on record: in vivo, 336 h. The procedure, abridged: as §3
Consider `c1ccc2c(c1)c1ccncc1n2CCCCn1c2ccccc2c2ccncc21`, for which the Activity entry was “Non-toxic”.
Still for that read-out and setting: then `Cc1nccc2c3ccc(OC(C)C)cc3n(CCCCCCn3c4cc(OC(C)C)ccc4c4ccnc(C)c43)c12`, with “Non-toxic”.
As for `Cc1nccc2c3ccccc3n(CCCCn3c4ccccc4c4ccnc(C)c43)c12`, the Activity entry is “Non-toxic”.

The subject of another data set is BGC-823. In words: Cytotoxicity against human gastric carcinoma BGC823 cells assessed as reduction in optical density by MTT assay. The class given is functional, cell-based.
Conditions: not given
The procedure, abridged:
as §1
On to `c1ccc2c(c1)c1ccncc1n2CCCCn1c2ccccc2c2ccncc21`, for which the IC50 was 59.7 µM.
As for `Cc1nccc2c3ccc(OC(C)C)cc3n(CCCCCCn3c4cc(OC(C)C)ccc4c4ccnc(C)c43)c12`, the IC50 came to 194 µM.
Same read-out and setting: then `Cc1nccc2c3ccccc3n(CCCCn3c4ccccc4c4ccnc(C)c43)c12`, with 22.3 µM.

In a further data set the test system is B16. Description: Antitumor activity in mouse B16 melanoma cell lines cells inoculated mouse assessed as tumor inhibition rate at one fifth of LD50 concentration once a day for consecutive 7 days by ip. The class given is functional. Set-up: scale not given: the % may be the effect or the level left.
Conditions: not given
The procedure, abridged:
as §2
As for `Cc1nccc2c3ccc(OC(C)C)cc3n(CCCCCCn3c4cc(OC(C)C)ccc4c4ccnc(C)c43)c12`, the Activity came out at 20.5%.
Take `Cc1nccc2c3ccccc3n(CCCCn3c4ccccc4c4ccnc(C)c43)c12`: the Activity was 29.9%.

Another data set concerns SK-OV-3. In words: Cytotoxicity against human ovary adenocarcinoma SKOV3 cells assessed as reduction in optical density by MTT assay. The class given is functional, cell-based. The settings on record: SK-OV-3, Female gonad. The procedure, abridged:
as §1
(Tetrazolium assays rely on reduction of a dye to a coloured formazan, in cell work by metabolically active cells.)
Regarding `c1ccc2c(c1)c1ccncc1n2CCCCn1c2ccccc2c2ccncc21`, the IC50 is more than 200 µM.
For `Cc1nccc2c3ccc(OC(C)C)cc3n(CCCCCCn3c4cc(OC(C)C)ccc4c4ccnc(C)c43)c12`, the IC50 is 17.1 µM.
On the same count and under the same terms, under `Cc1nccc2c3ccccc3n(CCCCn3c4ccccc4c4ccnc(C)c43)c12` stands 4.8 µM.

In the next data set the test system is Mus musculus. In words: Toxicity in C57BL/6 mouse assessed as kidney damage at 1 to 500 mg/kg, ip for 14 days. Set-up: dose 1-500 mg/kg, route intraperitoneal. The class given is organism-based. The following applies: in vivo, 336 h. The procedure, abridged: as §3
`c1ccc2c(c1)c1ccncc1n2CCCCn1c2ccccc2c2ccncc21`: the Activity result was “Non-toxic”.
In the case of `Cc1nccc2c3ccc(OC(C)C)cc3n(CCCCCCn3c4cc(OC(C)C)ccc4c4ccnc(C)c43)c12`, the Activity result is reported as “Non-toxic”.
For the molecule `Cc1nccc2c3ccccc3n(CCCCn3c4ccccc4c4ccnc(C)c43)c12`, the Activity result is “Non-toxic”.

Test system in another data set: not listed separately
In words: Antitumor activity in mouse Lewis lung cancer cells inoculated mouse assessed as tumor inhibition rate at one fifth of LD50 concentration once a day for consecutive 7 days by ip. The class given is functional, Cancer cell lines. Set-up: scale not given: the % may be the effect or the level left.
Conditions: not given
The procedure, abridged: as §2
On to `c1ccc2c(c1)c1ccncc1n2CCCCn1c2ccccc2c2ccncc21`, for which the Activity is 34.2%.
Consider `Cc1nccc2c3ccc(OC(C)C)cc3n(CCCCCCn3c4cc(OC(C)C)ccc4c4ccnc(C)c43)c12`, for which the Activity worked out at 49.6%.
On to `Cc1nccc2c3ccccc3n(CCCCn3c4ccccc4c4ccnc(C)c43)c12`, for which the Activity turned out to be 40.4%.

In a further data set the test system is KB. In words: Cytotoxicity against human epidermoid carcinoma of the nasopharynx KB cells assessed as reduction in optical density by MTT assay. The class given is functional, cell-based.
Conditions: not given
Put shortly: as §1
Turning to `c1ccc2c(c1)c1ccncc1n2CCCCn1c2ccccc2c2ccncc21`, the IC50 was more than 200 µM.
Regarding `Cc1nccc2c3ccc(OC(C)C)cc3n(CCCCCCn3c4cc(OC(C)C)ccc4c4ccnc(C)c43)c12`, the IC50 is 19.8 µM.
Still for that read-out and setting: under `Cc1nccc2c3ccccc3n(CCCCn3c4ccccc4c4ccnc(C)c43)c12` stands 6.4 µM.

The next data set deals with 769-P. In words: Cytotoxicity against human renal carcinoma 769-P cells assessed as reduction in optical density by MTT assay. The class given is functional, cell-based.
Conditions: not given
Put shortly:
as §1
Turning to `Cc1nccc2c3ccc(OC(C)C)cc3n(CCCCCCn3c4cc(OC(C)C)ccc4c4ccnc(C)c43)c12`, the IC50 came out at 95.4 µM.
Turning to `Cc1nccc2c3ccccc3n(CCCCn3c4ccccc4c4ccnc(C)c43)c12`, the IC50 is 6.5 µM.

A further data set relates to H22. In words: Antitumor activity in mouse H22 liver cancer cells inoculated mouse assessed as tumor inhibition rate at one fifth of LD50 concentration once a day for consecutive 7 days by ip. The class given is functional. The arrangement: scale not given: the % may be the effect or the level left.
Conditions: not given
Put shortly:
as §2
As to `Cc1nccc2c3ccc(OC(C)C)cc3n(CCCCCCn3c4cc(OC(C)C)ccc4c4ccnc(C)c43)c12`, the Activity stood at 39.7%.
The same measure, in the same setting: then `Cc1nccc2c3ccccc3n(CCCCn3c4ccccc4c4ccnc(C)c43)c12`, with 42.3%.

The test system of another data set is CT26. In words: Antitumor activity in mouse CT26 colon cancer cells inoculated mouse assessed as tumor inhibition rate at one fifth of LD50 concentration once a day for consecutive 7 days by ip. The class given is functional. The arrangement: scale not given: the % may be the effect or the level left.
Conditions: not given
Put shortly:
as §2
On to `c1ccc2c(c1)c1ccncc1n2CCCCn1c2ccccc2c2ccncc21`, for which the Activity was 39.7%.
On to `Cc1nccc2c3ccc(OC(C)C)cc3n(CCCCCCn3c4cc(OC(C)C)ccc4c4ccnc(C)c43)c12`, for which the Activity was found to be 51.2%.
In the case of `Cc1nccc2c3ccccc3n(CCCCn3c4ccccc4c4ccnc(C)c43)c12`, the Activity is 50.8%.
